# From PubChem BioAssay
# The source made the active and inactive calls.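 The calls were made as follows, unless noted: active = viability at or under a set limit in both replicates, limit being median viability minus 3 SD (cut at about 48% in these data, passing the limit was not always enough); inconclusive = at or under the limit in just one replicate; inactive = at or above the limit in both replicates.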
# Key:
# [1] = reducers of endogenous Her2 protein level, primary screen, SKBR3 breast tumor cells, AlphaScreen, ATP viability (AID 461;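 active = Her2 level under about 52% in both replicate screens, with viability over 70% of control, limit read from the data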;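 as to Her2 level: lower value means less Her2 protein in the cells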;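 as to viability: percent of carrier control wells set as 100% viability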); details: 18-24 h, measured here: SKBR3 viability, ATP luminescence, at 10 µM
# [2] = target: Receptor tyrosine-protein kinase erbB-2 (Homo sapiens) (UniProt P04626); assay: as above; details: 18-24 h, at 10 µM, stronger effect = lower value
# [3] = SK-BR-3 cell growth inhibitors, pilot screen, 24 h, human (AID 572;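 active = viability at or below 10% of carrier control in both of two separate runs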;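 also: compound exposure lasted between 18 and 24 h rather than exactly 24 h; 100% = carrier-treated control wells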); details: SK-BR-3 viability, CellTiter-Glo luminescence, at 10 µM, stronger effect = lower value
# [4] = HUVEC growth inhibition – cell-based, human, primary screen (AID 575;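 active = viability at or below 30% in both replicate assays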;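 also: 100% = median of untreated cell wells with 0.1% DMSO on each plate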); details: HUVEC proliferation, CellTiter-Glo luminescence, 72 h; at 10 µM; stronger effect = lower value
# Procedure, shortened: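 Test system – primary HUVEC, no more than 12 passages · Dosing – one dose, 10 µM final, 0.1% DMSO · Times – 72 h treatment at 37 °C · Measured by – ATP-based CellTiter-Glo luminescent read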
# [5] = growth inhibitors of H69AR lung tumor, primary screen, human, duplicate replicates (AID 580); details: H69AR lung tumor cells viability, ATP luminescence, 72 h; at 10 µM; stronger effect = lower value;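 also: 100% = mean luminescence of untreated wells and 0% = no signal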
# [6] = reversal of MRP1-mediated doxorubicin resistance, pilot screen, H69AR cells, doxorubicin co-treatment (AID 601;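 active = viability loss from added drug above about 55%, and viability with drug at most 40%, in both replicates, limit read from the data, passing the limit was not always enough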); details: CellTiter-Glo, 72 h, at 10 µM; for differential viability (reversal): stronger effect = higher value
# [7] = 384-well plate pilot, post-Golgi transport modulator project, inhibition of yeast transport mutant growth (AID 636; in the data active = inhibition above about 31%); details: absorbance 615 nm, about 18 h, stronger effect = higher value
# [8] = growth suppression of yeast trafficking mutant, preliminary HTS, modulators of trafficking downstream of Golgi apparatus project, 1536-format plate, OD 615 nm (AID 637; in the data active = inhibition above about 30%); details: yeast transport mutant growth, absorbance 615 nm, 18 h; stronger effect = higher value
# [9] = H69AR cells + 2 uM doxorubicin, measured here: viability with 2 uM doxorubicin, stronger effect = lower value
# [10] = H69AR cells, compound alone cytotoxicity
# Receptor tyrosine-protein kinase erbB-2 (Homo sapiens), sequence (P04626 whole entry, looked up): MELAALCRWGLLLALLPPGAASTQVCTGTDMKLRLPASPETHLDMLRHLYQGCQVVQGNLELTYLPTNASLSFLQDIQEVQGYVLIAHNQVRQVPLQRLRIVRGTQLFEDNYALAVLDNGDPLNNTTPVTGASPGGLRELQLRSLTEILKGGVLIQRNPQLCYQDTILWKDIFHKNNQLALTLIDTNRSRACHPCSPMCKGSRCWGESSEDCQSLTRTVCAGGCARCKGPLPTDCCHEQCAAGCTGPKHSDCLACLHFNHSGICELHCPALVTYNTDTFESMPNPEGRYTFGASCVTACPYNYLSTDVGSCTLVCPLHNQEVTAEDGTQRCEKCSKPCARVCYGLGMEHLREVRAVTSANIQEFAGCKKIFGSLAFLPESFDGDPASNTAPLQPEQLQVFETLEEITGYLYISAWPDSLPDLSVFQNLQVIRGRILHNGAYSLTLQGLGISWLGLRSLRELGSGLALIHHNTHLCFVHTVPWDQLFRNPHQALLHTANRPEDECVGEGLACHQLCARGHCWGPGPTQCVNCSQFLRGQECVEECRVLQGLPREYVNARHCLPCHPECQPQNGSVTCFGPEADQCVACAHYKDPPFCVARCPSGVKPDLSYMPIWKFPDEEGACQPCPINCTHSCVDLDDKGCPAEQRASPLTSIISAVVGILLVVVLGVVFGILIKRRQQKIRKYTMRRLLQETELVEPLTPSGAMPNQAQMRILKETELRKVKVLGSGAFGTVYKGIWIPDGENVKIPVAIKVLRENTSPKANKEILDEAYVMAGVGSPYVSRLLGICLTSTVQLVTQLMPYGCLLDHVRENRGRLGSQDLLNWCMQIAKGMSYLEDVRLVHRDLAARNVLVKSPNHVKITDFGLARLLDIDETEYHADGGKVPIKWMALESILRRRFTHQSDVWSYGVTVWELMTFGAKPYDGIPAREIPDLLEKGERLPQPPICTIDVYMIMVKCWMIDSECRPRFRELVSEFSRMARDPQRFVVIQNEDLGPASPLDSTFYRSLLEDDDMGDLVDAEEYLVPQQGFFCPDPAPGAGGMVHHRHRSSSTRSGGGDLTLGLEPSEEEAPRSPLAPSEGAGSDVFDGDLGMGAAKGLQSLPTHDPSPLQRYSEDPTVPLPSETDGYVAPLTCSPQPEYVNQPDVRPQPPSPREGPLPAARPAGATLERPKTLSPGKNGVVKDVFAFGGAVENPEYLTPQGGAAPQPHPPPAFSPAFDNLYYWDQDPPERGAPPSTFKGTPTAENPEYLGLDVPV
Structure (SMILES),viability [1] [%],Her2 level [2],viability [3],viability [4],viability [5],differential viability (reversal) ([6]; H69AR cells + 2 uM doxorubicin),"viability [6, 9] [%]","viability [6, 10] [%]",inhibition [7],inhibition [8]
COCCn1c(=O)[nH]c2cc(C(=O)NCc3cccnc3)ccc2c1=O,89.5,88.5% (inactive),89.5% (inactive),107% (inactive),97.9% (inactive),4.27% (inactive),93.6,97.9,-7.57% (inactive),1.17% (inactive)
CCCNc1nc2c(c(=O)n(C)c(=O)n2C)n1Cc1cccc(C)c1,87.5,85% (inactive),87.5% (inactive),83.7% (inactive),95.6% (inactive),-5.19% (inactive),101,95.6,-4.25% (inactive),-3.97% (inactive)
CN1CCN(S(=O)(=O)c2ccc(Sc3nnc(-c4cccs4)n3-c3ccccc3)nc2)CC1,120,87.5% (inactive),120% (inactive),89.4% (inactive),85.7% (inactive),3.53% (inactive),82.2,85.7,-5.27% (inactive),-10% (inactive)
Cc1cc(C)c(-c2cc(C(=O)Nc3c(C)n(C)n(-c4ccccc4)c3=O)[nH]n2)c(O)c1,99.5,98% (inactive),99.5% (inactive),97.5% (inactive),105% (inactive),4.32% (inactive),100,105,-1.97% (inactive),-5.09% (inactive)
CCOC(=O)C(NC(=O)C1CCCN1C(=O)OCc1ccccc1)C(=O)OCC (stereo not given),104,94.5% (inactive),104% (inactive),98.2% (inactive),99.8% (inactive),3.49% (inactive),96.3,99.8,-1.58% (inactive),-1.77% (inactive)
CCOc1cc(C2C(C(=O)c3ccccc3)=C(C(=O)OC)Nc3nnnn32)ccc1O (stereo not given),113,96% (inactive),113% (inactive),91.6% (inactive),97.6% (inactive),16.4% (inactive),81.2,97.6,-1.84% (inactive),-5.45% (inactive)
O=S(=O)(NCCc1ccccc1F)c1cccc(S(=O)(=O)N2CCOCC2)c1,87,94.5% (inactive),87% (inactive),96.8% (inactive),97.5% (inactive),9.29% (inactive),88.2,97.5,-3.42% (inactive),3.77% (inactive)
CCOC(=O)c1c(NC(=O)OC)sc(C(=O)N(C)C)c1C,109,94.5% (inactive),109% (inactive),112% (inactive),108% (inactive),20% (inactive),87.9,108,-6.89% (inactive),-4% (inactive)
COCCNC(=O)C(c1ccc(C)o1)N(Cc1ccc(OC)cc1)C(=O)Cn1nnc2ccccc21 (stereo not given),102,98% (inactive),102% (inactive),102% (inactive),97.8% (inactive),-6.28% (inactive),104,97.8,-0.53% (inactive),-0.82% (inactive)
Cc1nc(/N=C(\N)Nc2ccccc2)nc2ccccc12,91.5,67.5% (inactive),91.5% (inactive),74.5% (inactive),78.7% (inactive),-21% (inactive),99.7,78.7,-0.26% (inactive),10.5% (inactive)
Cc1c(C(=O)O)oc2ccc(S(=O)(=O)NCc3ccccc3)cc12,105,113% (inactive),105% (inactive),113% (inactive),106% (inactive),0.815% (inactive),105,106,-3.42% (inactive),-6.51% (inactive)
COc1cccc(-n2nc(C(=O)Nc3ccc4c(c3)OCO4)c3ccccc3c2=O)c1,109,80.5% (inactive),109% (inactive),85.1% (inactive),92.2% (inactive),5.91% (inactive),86.3,92.2,-2.16% (inactive),-1.27% (inactive)
COc1ccc(-c2nn3c(-c4ccncc4)nnc3s2)cc1OC,105,116% (inactive),105% (inactive),104% (inactive),99.2% (inactive),-8.5% (inactive),108,99.2,-0.39% (inactive),0.16% (inactive)
O=C(CCSc1nc(-c2ccco2)cc(C(F)(F)F)n1)Nc1ccc2c(c1)OCO2,83,94.5% (inactive),83% (inactive),56.3% (inactive),78.4% (inactive),-10.1% (inactive),88.5,78.4,-7.47% (inactive),3.81% (inactive)
COc1ccc2nc(NC(=O)C3CCCN(S(=O)(=O)c4cccc5nsnc45)C3)sc2c1 (stereo not given),96.5,97.5% (inactive),96.5% (inactive),75% (inactive),83.1% (inactive),-10.1% (inactive),93.2,83.1,4.53% (inactive),-2.7% (inactive)
